Experimental data published in ChEMBL document CHEMBL1155262, “A new class of anticonvulsants possessing 6 Hz activity: 3,4-dialkyloxy thiophene bishydrazones” (Eur J Med Chem, 2009).
The source made the active and inactive calls. No cut-off for these calls is given here.

Experiments:
Mus musculus [1] = assay: Anticonvulsant activity in mouse CF1 albino assessed as inhibition of minimal electric shock-induced seizure at 60 mg/kg, ip after 4 hrs; type: functional, organism-based; parameters: dose 60 mg/kg
Outline: (§1)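 6 Hz psychomotor seizure model in male CF-1 albino mice dosed i.p. Four mice per time point (0.25, 0.5, 1, 2, 4 h) received corneal-electrode current of 32 mA for 3 s. Untreated mice show a minimal clonic phase followed by stereotyped automatistic behaviour. Results given as number protected out of 4.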

Mus musculus [2] = assay: Anticonvulsant activity in mouse CF1 albino assessed as inhibition of minimal electric shock-induced seizure at 60 mg/kg, ip after 0.5 hrs; type: functional, organism-based; parameters: dose 60 mg/kg; outline: as §1
Mus musculus [3] = assay: Anticonvulsant activity in mouse CF1 albino assessed as inhibition of minimal electric shock-induced seizure at 100 mg/kg, ip after 4 hrs; type: functional, organism-based; parameters: dose 100 mg/kg; outline: as §1
Mus musculus [4] = assay: Anticonvulsant activity in mouse CF1 albino assessed as inhibition of minimal electric shock-induced seizure at 60 mg/kg, ip after 1 hr; type: functional, organism-based; parameters: dose 60 mg/kg; outline: as §1
Mus musculus [5] = assay: Anticonvulsant activity in mouse CF1 albino assessed as inhibition of minimal electric shock-induced seizure at 100 mg/kg, ip after 0.5 hrs; type: functional, organism-based; parameters: dose 100 mg/kg; outline: as §1
Mus musculus [6] = assay: Anticonvulsant activity in mouse CF1 albino assessed as inhibition of minimal electric shock-induced seizure at 60 mg/kg, ip after 2 hrs; type: functional, organism-based; parameters: dose 60 mg/kg; outline: as §1
Mus musculus [7] = assay: Anticonvulsant activity in mouse CF1 albino assessed as inhibition of minimal electric shock-induced seizure at 100 mg/kg, ip after 1 hr; type: functional, organism-based; parameters: dose 100 mg/kg; outline: as §1
Mus musculus [8] = assay: Anticonvulsant activity in mouse CF1 albino assessed as inhibition of minimal electric shock-induced seizure at 60 mg/kg, ip after 0.25 hrs; type: functional, organism-based; parameters: dose 60 mg/kg; outline: as §1
Mus musculus [9] = assay: Anticonvulsant activity in mouse CF1 albino assessed as inhibition of minimal electric shock-induced seizure at 100 mg/kg, ip after 0.25 hrs; type: functional, organism-based; parameters: dose 100 mg/kg; outline: as §1
Mus musculus [10] = assay: Neurotoxicity against mouse CF1 albino assessed as minimal motor impairment at 300 mg/kg, ip after 4 hrs by rotord test; type: toxicity, organism-based; parameters: dose 300 mg/kg, route intraperitoneal; conditions: in vivo
Outline: (§2)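 Rotorod minimal motor impairment in male CF-1 albino mice (18–25 g) after i.p. dosing at 30, 100 or 300 mg/kg in 0.5% methyl cellulose/water or PEG 200. Mice placed on a rod rotating at 6 rpm at 0.5 or 4 h. Value is minimum dose causing impairment in at least one mouse.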

Mus musculus [11] = assay: Anticonvulsant activity in mouse CF1 albino assessed as inhibition of maximal electric shock-induced seizure at 300 mg/kg, ip after 4 hrs; type: functional, organism-based; parameters: dose 300 mg/kg
Outline: (§3)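 Male CF-1 albino mice (18–25 g); compound suspended in 0.5% methyl cellulose/water or PEG 200, given i.p. at 30, 100 and 300 mg/kg (0.01 mL/g). Tested 0.5 or 4 h after dosing. Protection = abolition of hind limb tonic extensor component of MES seizure.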

Mus musculus [12] = assay: Anticonvulsant activity in mouse CF1 albino assessed as inhibition of subcutaneous metrazole-induced seizure at 300 mg/kg, ip after 0.5 hrs; type: functional, organism-based; parameters: dose 300 mg/kg
Mus musculus [13] = assay: Anticonvulsant activity in mouse CF1 albino assessed as inhibition of minimal electric shock-induced seizure at 30 mg/kg, ip after 2 hrs; type: functional, organism-based; parameters: dose 30 mg/kg; outline: as §1
Mus musculus [14] = assay: Anticonvulsant activity in mouse CF1 albino assessed as inhibition of minimal electric shock-induced seizure at 30 mg/kg, ip after 4 hrs; type: functional, organism-based; parameters: dose 30 mg/kg; outline: as §1
Mus musculus [15] = assay: Anticonvulsant activity in mouse CF1 albino assessed as inhibition of subcutaneous metrazole-induced seizure at 300 mg/kg, ip after 4 hrs; type: functional, organism-based; parameters: dose 300 mg/kg
Mus musculus [16] = assay: Neurotoxicity against mouse CF1 albino assessed as minimal motor impairment at 300 mg/kg, ip after 0.5 hrs by rotord test; type: toxicity, organism-based; parameters: dose 300 mg/kg, route intraperitoneal; conditions: in vivo; outline: as §2
Mus musculus [17] = assay: Anticonvulsant activity in ip dosed mouse CF1 albino assessed as inhibition of maximal electric shock-induced seizure after 0.5 hrs; type: functional; outline: as §3

SMILES	Activity (Mus musculus [1])	Activity (Mus musculus [2])	Activity (Mus musculus [3])	Activity (Mus musculus [4])	Activity (Mus musculus [5])	Activity (Mus musculus [6])	Activity (Mus musculus [7])	Activity (Mus musculus [8])	Activity (Mus musculus [9])	Activity (Mus musculus [10])	Activity (Mus musculus [11])	Activity (Mus musculus [12])	Activity (Mus musculus [13])	Activity (Mus musculus [14])	Activity (Mus musculus [15])	Activity (Mus musculus [16])	Activity (Mus musculus [17])
CCCCCCCOc1c(C(=O)N/N=C/c2ccc([N+](=O)[O-])cc2)sc(C(=O)N/N=C/c2ccc([N+](=O)[O-])cc2)c1OCCCCCCC	inactive	inactive	inactive	inactive	Active	inactive	inactive	inactive	inactive								
C/C(=N\NC(=O)c1sc(C(=O)N/N=C(\C)c2cccs2)c2c1OCCO2)c1cccs1			inactive							Not Active	inactive	inactive	inactive	inactive	inactive	Not Active	300 mg/kg
